Data reported in ChEMBL document CHEMBL1770055, “Regioselective one pot synthesis of 3,3'-diindolylethylene derivatives and study of their cytotoxic activity” (Bioorg Med Chem Lett, 2011).

What was measured:
[1] = tested on: U-937; experiment: Cytotoxicity against human U937 cells assessed as cell growth inhibition after 48 hrs by MTS-PMS assay; type: functional, cell-based; conditions: U-937, 48 h
How it was run: (§1)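 Cells seeded at 5 × 10^4 per 200 µl and exposed to compounds at 0–100 µM, in triplicate, for 48 h at 37 °C, 5% CO2. MTS (2.0 mg/ml) and PMS (0.92 mg/ml) were mixed 10:1 and added, followed by 3 h at 37 °C. Absorbance (formazan) was read at 490 nm. Viability is expressed as % of untreated. IC50 was obtained by graphic extrapolation.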

[2] = tested on: K562; experiment: Cytotoxicity against human K562 cells assessed as cell growth inhibition after 48 hrs by MTS-PMS assay; type: functional, cell-based; conditions: K562, 48 h; how it was run: as §1
[3] = tested on: U-937; experiment: Induction of apoptosis in human U937 cells assessed as late apoptotic cells at 13.06 uM after 8 hrs using annexin V/propidium iodide staining by flow cytometry (reference value: 5.83%); type: functional
[4] = tested on: U-937; experiment: Induction of apoptosis in human U937 cells assessed as apoptotic cells at 13.06 uM after 8 hrs using annexin V/propidium iodide staining by flow cytometry (reference value: 2.42%); type: functional
[5] = tested on: U-937; experiment: Induction of apoptosis in human U937 cells assessed as pre-necrotic cells at 13.06 uM after 8 hrs using annexin V/propidium iodide staining by flow cytometry (reference value: 0.30%); type: functional

## C=C(c1c(-c2ccccc2)[nH]c2ccccc12)c1c(-c2ccccc2)[nH]c2ccccc12
[1]
  IC50: > 100 µM
[2]
  IC50: > 100 µM

## C=C(c1c(-c2cccc(Cl)c2)[nH]c2ccccc12)c1c(-c2cccc(Cl)c2)[nH]c2ccccc12
[1]
  IC50: 46.9 µM
[2]
  IC50: 40.3 µM

## C=C(c1c(-c2ccc(Cl)cc2Cl)[nH]c2ccccc12)c1c(-c2ccc(Cl)cc2Cl)[nH]c2ccccc12
[1]
  IC50: > 100 µM
[2]
  IC50: > 100 µM

## C=C(c1c(-c2ccccc2OC)[nH]c2ccccc12)c1c(-c2ccccc2OC)[nH]c2ccccc12
[1]
  IC50: 71.6 µM
[2]
  IC50: 92.6 µM

## C=C(c1c(-c2ccc(OC)c(OC)c2)[nH]c2ccccc12)c1c(-c2ccc(OC)c(OC)c2)[nH]c2ccccc12
[1]
  IC50: > 100 µM
[2]
  IC50: > 100 µM

## C=C(c1c(-c2cccc(Br)c2)[nH]c2ccccc12)c1c(-c2cccc(Br)c2)[nH]c2ccccc12
[1]
  IC50: > 100 µM
[2]
  IC50: > 100 µM

## ClC=C(c1c(-c2ccccc2)[nH]c2ccccc12)c1c(-c2ccccc2)[nH]c2ccccc12
[3]
  Activity: 11.68%
[4]
  Activity: 41%
[5]
  Activity: 1.3%
[1]
  IC50: 13.1 µM
[2]
  IC50: 18.2 µM
